Results taken from ChEMBL document CHEMBL1127319, “CNAD: a potent and specific inhibitor of alcohol dehydrogenase” (J Med Chem, 1994).

Substrate: NC(=O)c1ccc[n+]([C@@H]2O[C@H](COP(=O)([O-])OP(=O)(O)OC[C@H]3O[C@@H](n4cnc5c(N)ncnc54)[C@H](O)[C@@H]3O)[C@@H](O)[C@H]2O)c1
Assay: Michaelis-Menten constant against mammalian liver alcohol dehydrogenase (ADH)
Conditions: Equus caballus
Procedure, shortened: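 NAD is varied and the A340 increase from NADH formation is monitored (ε 6.22 mM-1 cm-1). Buffers differ by enzyme: ADH in 0.1 M phosphate, pH 8.0, with ethanol 1.2 mM; GDH in 0.1 M phosphate, pH 7.0, with 10 μM EDTA; LDH and MDH in 0.05 M Tris-HCl, pH 9.0. At least duplicate.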

B1: Alcohol dehydrogenase 1A (Homo sapiens), P07327 (protein)
chain: MSTAGKVIKCKAAVLWELKKPFSIEEVEVAPPKAHEVRIKMVAVGICGTDDHVVSGTMVTPLPVILGHEAAGIVESVGEGVTTVKPGDKVIPLAIPQCGKCRICKNPESNYCLKNDVSNPQGTLQDGTSRFTCRRKPIHHFLGISTFSQYTVVDENAVAKIDAASPLEKVCLIGCGFSTGYGSAVNVAKVTPGSTCAVFGLGGVGLSAIMGCKAAGAARIIAVDINKDKFAKAKELGATECINPQDYKKPIQEVLKEMTDGGVDFSFEVIGRLDTMMASLLCCHEACGTSVIVGVPPDSQNLSMNPMLLLTGRTWKGAILGGFKSKECVPKLVADFMAKKFSLDALITHVLPFEKINEGFDLLHSGKSIRTILMF
Work on B1 yielded a Km of 25 µM.
